Experimental data as given in ChEMBL document CHEMBL1124191, “Design of rat renin inhibitory peptides” (J Med Chem, 1988).
*1 amine or outer side, *2 acyl side, *3 side chain or, on linkers, in order; H or OH if unused. Where a SMILES comes first, the peptide text is derived from it. [ ]: non-standard residue; d: D form. Ahppa(3S,4S) = O=C(C[C@H](O)[C@H](Cc1ccccc1)N[*:1])[*:2]; ACHPA = O=C(C[C@H](O)[C@H](CC1CCCCC1)N[*:1])[*:2]; 1Nal = N[C@@H](Cc1cccc2ccccc12)C(=O)O; Sta = CC(C)C[C@H](N)[C@@H](O)CC(=O)O; Cha = N[C@@H](CC1CCCCC1)C(=O)O; Chg = N[C@H](C(=O)O)C1CCCCC1; Tle = CC(C)(C)[C@H](N)C(=O)O

Molecular target: T1, Renin (Rattus norvegicus, UniProt P08424)
T1 sequence (P08424 whole entry): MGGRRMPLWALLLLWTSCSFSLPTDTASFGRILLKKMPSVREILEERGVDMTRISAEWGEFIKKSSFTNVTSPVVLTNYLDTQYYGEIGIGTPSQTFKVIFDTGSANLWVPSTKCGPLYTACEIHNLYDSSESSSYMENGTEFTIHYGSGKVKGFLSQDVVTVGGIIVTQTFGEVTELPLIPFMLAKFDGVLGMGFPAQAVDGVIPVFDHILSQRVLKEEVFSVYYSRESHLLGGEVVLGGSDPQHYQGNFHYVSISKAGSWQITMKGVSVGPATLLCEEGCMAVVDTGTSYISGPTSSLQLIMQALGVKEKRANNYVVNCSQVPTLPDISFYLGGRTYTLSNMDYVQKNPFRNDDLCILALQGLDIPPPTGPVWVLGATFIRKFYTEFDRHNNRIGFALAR
Assay: Inhibitory activity against rat plasma renin in vitro.
Assay type: cell-free
Method in brief: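 Pooled EDTA rat plasma with added PMSF 5 mM, 8-hydroxyquinoline 3 mM and extra EDTA 5 mM, at pH 7.4, mixed with serial 1:10 peptide dilutions (Tris/DMSO), split, and incubated 1 h at 37 and 0 °C.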

| Compound | IC50 |
| --- | --- |
| CC(=O)N[C@@H](Cc1c[nH]cn1)C(=O)N1CCC[C@H]1C(=O)N[C@@H](Cc1ccccc1)C(=O)N[C@H](C(=O)N[C@@H](CC(C)C)[C@@H](O)CC(=O)N[C@@H](CC(C)C)C(=O)N[C@@H](Cc1ccccc1)C(N)=O)C(C)C | 0.03 µM |
| CC(=O)N[C@@H](Cc1cnc[nH]1)C(=O)N1CCC[C@H]1C(=O)N[C@@H](Cc1ccccc1)C(=O)N[C@@H](CC(C)C)C(=O)N[C@@H](CC(C)C)[C@@H](O)CC(=O)N[C@@H](CC(C)C)C(=O)N[C@@H](Cc1ccccc1)C(N)=O | 0.31 µM |
| CC(C)C[C@H](NC(=O)[C@H](Cc1cnc[nH]1)NC(=O)[C@H](Cc1ccccc1)NC(=O)[C@@H]1CCCN1C(=O)[C@H](Cc1cnc[nH]1)NC(=O)[C@@H]1CCCN1)[C@@H](O)CC(=O)N[C@@H](Cc1ccc(O)cc1)C(=O)N[C@@H](Cc1ccc(O)cc1)C(=O)N[C@@H](CCCCN)C(N)=O (H-PHPFH[Sta]YYK-NH2) | 35 µM |
| CC(=O)N[C@@H](Cc1c[nH]cn1)C(=O)N1CCC[C@H]1C(=O)N[C@@H](Cc1ccccc1)C(=O)N[C@H](CC(C)C)C(=O)N[C@@H](CC(C)C)[C@@H](O)CC(=O)N[C@@H](CC(C)C)C(=O)N[C@@H](Cc1ccccc1)C(N)=O | ~1000 µM |
| CC(=O)N[C@@H](Cc1cnc[nH]1)C(=O)N1CCC[C@H]1C(=O)N[C@@H](Cc1ccccc1)C(=O)N[C@H](C(=O)N[C@@H](CC(C)C)[C@@H](O)CC(=O)N[C@@H](CC(C)C)C(=O)N[C@@H](Cc1ccccc1)C(N)=O)C1CCCCC1 (Ac-HPF[Chg][Sta]LF-NH2) | 2.5 µM |
| CC(C)C[C@H](NC(=O)C[C@H](O)[C@H](CC(C)C)NC(=O)[C@H](Cc1c[nH]cn1)NC(=O)[C@H](Cc1ccccc1)NC(=O)[C@@H]1CCCN1C(=O)[C@H](Cc1c[nH]cn1)NC(=O)[C@@H]1CCCN1)C(=O)N[C@@H](Cc1ccc(O)cc1)C(=O)N[C@@H](Cc1ccc(O)cc1)C(N)=O (H-PHPFH[Sta]LYY-NH2) | 0.775 µM |
| CC(=O)N[C@@H](Cc1c[nH]cn1)C(=O)N1CCC[C@H]1C(=O)N[C@@H](Cc1cccc2ccccc12)C(=O)N[C@@H](Cc1c[nH]cn1)C(=O)N[C@@H](CC(C)C)[C@@H](O)CC(=O)N[C@@H](CC(C)C)C(=O)N[C@@H](Cc1ccccc1)C(N)=O (Ac-HP[1Nal]H[Sta]LF-NH2) | 0.22 µM |
| CC[C@H](C)[C@H](NC(=O)C[C@H](O)[C@H](CC(C)C)NC(=O)[C@H](Cc1c[nH]cn1)NC(=O)[C@H](Cc1ccccc1)NC(=O)[C@@H]1CCCN1C(=O)[C@H](Cc1c[nH]cn1)NC(=O)[C@@H]1CCCN1)C(=O)N[C@@H](Cc1ccccc1)C(N)=O (H-PHPFH[Sta]IF-NH2) | 10 µM |
| CC(=O)N[C@@H](Cc1cccc2ccccc12)C(=O)N1CCC[C@H]1C(=O)N[C@@H](Cc1ccccc1)C(=O)N[C@H](C(=O)N[C@@H](CC(C)C)[C@@H](O)CC(=O)N[C@@H](CC(C)C)C(=O)N[C@@H](Cc1ccccc1)C(N)=O)C(C)C (Ac-[1Nal]PFV[Sta]LF-NH2) | 0.05 µM |
| CC[C@H](C)[C@H](NC(=O)C[C@H](O)[C@H](CC1CCCCC1)NC(=O)[C@H](Cc1c[nH]cn1)NC(=O)[C@H](Cc1ccccc1)NC(=O)[C@@H]1CCCN1C(=O)[C@H](Cc1c[nH]cn1)NC(=O)[C@@H]1CCCN1)C(=O)N[C@@H](Cc1ccccc1)C(N)=O (H-PHPFH[ACHPA]IF-NH2) | 0.065 µM |
| CC(C)C[C@H](NC(=O)C[C@H](O)[C@H](CC(C)C)NC(=O)[C@H](Cc1cnc[nH]1)NC(=O)[C@H](Cc1ccccc1)NC(=O)[C@@H]1CCCN1C(=O)[C@H](Cc1cnc[nH]1)NC(=O)[C@@H]1CCCN1)C(=O)N[C@@H](Cc1ccccc1)C(N)=O (H-PHPFH[Sta]LF-NH2) | 0.24 µM |
| CC(C)C[C@H](NC(=O)[C@H](Cc1c[nH]cn1)NC(=O)[C@H](Cc1ccccc1)NC(=O)[C@@H]1CCCN1C(=O)[C@H](Cc1c[nH]cn1)NC(=O)[C@@H]1CCCN1)[C@@H](O)CC(=O)N[C@H](C(=O)N[C@H](C(N)=O)[C@@H](C)O)[C@@H](C)O (H-PHPFH[Sta]TT-NH2) | 105 µM |
| COc1ccc(C[C@H](NC(C)=O)C(=O)N2CCC[C@H]2C(=O)N[C@@H](Cc2ccccc2)C(=O)N[C@H](C(=O)N[C@@H](CC(C)C)[C@@H](O)CC(=O)N[C@@H](CC(C)C)C(=O)N[C@@H](Cc2ccccc2)C(N)=O)C(C)C)cc1 (Ac-Y(Me)PFV[Sta]LF-NH2) | 0.034 µM |
| CC(=O)N[C@@H](Cc1cnc[nH]1)C(=O)N1CCC[C@H]1C(=O)N[C@@H](CC1CCCCC1)C(=O)N[C@@H](Cc1cnc[nH]1)C(=O)N[C@@H](CC(C)C)[C@@H](O)CC(=O)N[C@@H](CC(C)C)C(=O)N[C@@H](Cc1ccccc1)C(N)=O (Ac-HP[Cha]H[Sta]LF-NH2) | 0.65 µM |
| CC(=O)N[C@@H](Cc1cnc[nH]1)C(=O)N1CCC[C@H]1C(=O)N[C@@H](Cc1ccccc1)C(=O)N[C@@H](Cc1cnc[nH]1)C(=O)N[C@@H](CC(C)C)[C@@H](O)CC(=O)N[C@@H](CC(C)C)C(=O)N[C@H](C(N)=O)C(C)C (Ac-HPFH[Sta]LV-NH2) | 0.27 µM |
| CC(=O)N[C@@H](Cc1ccccc1)C(=O)N1CCC[C@H]1C(=O)N[C@@H](Cc1ccccc1)C(=O)N[C@H](C(=O)N[C@@H](CC(C)C)[C@@H](O)CC(=O)N[C@@H](CC(C)C)C(=O)N[C@@H](Cc1ccccc1)C(N)=O)C(C)C (Ac-FPFV[Sta]LF-NH2) | 0.042 µM |
| CC(=O)N[C@@H](Cc1cnc[nH]1)C(=O)N1CCC[C@H]1C(=O)N[C@@H](Cc1c[nH]c2ccccc12)C(=O)N[C@@H](Cc1cnc[nH]1)C(=O)N[C@@H](CC(C)C)[C@@H](O)CC(=O)N[C@@H](CC(C)C)C(=O)N[C@@H](Cc1ccccc1)C(N)=O (Ac-HPWH[Sta]LF-NH2) | 0.24 µM |
| CC(C)[C@H](NC(=O)C[C@H](O)[C@H](Cc1ccccc1)NC(=O)[C@H](Cc1c[nH]cn1)NC(=O)[C@H](Cc1ccccc1)NC(=O)[C@@H]1CCCN1C(=O)[C@H](Cc1c[nH]cn1)NC(=O)[C@@H]1CCCN1)C(=O)N[C@@H](Cc1ccc(O)cc1)C(=O)N[C@@H](CCCCN)C(N)=O (H-PHPFH[Ahppa(3S,4S)]VYK-NH2) | 1.3 µM |
| CC(=O)N[C@@H](Cc1cnc[nH]1)C(=O)N1CCC[C@H]1C(=O)N[C@@H](Cc1ccccc1)C(=O)N[C@@H](Cc1cnc[nH]1)C(=O)N[C@@H](CC1CCCCC1)[C@@H](O)CC(=O)N[C@@H](CC(C)C)C(=O)N[C@@H](Cc1ccccc1)C(N)=O | 0.05 µM |
| CC(=O)N[C@@H](Cc1c[nH]cn1)C(=O)N1CCC[C@H]1C(=O)N[C@@H](Cc1ccccc1)C(=O)N[C@@H](Cc1c[nH]cn1)C(=O)N[C@@H](CC(C)C)[C@@H](O)CC(=O)N[C@@H](CC1CCCCC1)C(=O)N[C@@H](Cc1ccccc1)C(N)=O (Ac-HPFH[Sta][Cha]F-NH2) | 2.7 µM |
| CC(=O)N[C@@H](Cc1c[nH]cn1)C(=O)N1CCC[C@@H]1C(=O)N[C@H](C)C(=O)N[C@@H](Cc1c[nH]cn1)C(=O)N[C@@H](CC(C)C)[C@@H](O)CC(=O)N[C@@H](CC(C)C)C(=O)N[C@@H](Cc1ccccc1)C(N)=O | ~1000 µM |
| CC(C)C[C@H](NC(=O)[C@H](Cc1c[nH]cn1)NC(=O)[C@H](Cc1ccccc1)NC(=O)[C@@H]1CCCN1C(=O)[C@H](Cc1c[nH]cn1)NC(=O)[C@@H]1CCCN1)[C@@H](O)CC(=O)N[C@@H](Cc1ccc(O)cc1)C(=O)N[C@@H](Cc1ccc(O)cc1)C(=O)N[C@@H](CO)C(=O)N[C@@H](CCCCN)C(N)=O (H-PHPFH[Sta]YYSK-NH2) | 7.9 µM |
| CC(=O)N[C@H](C(=O)N1CCC[C@H]1C(=O)N[C@@H](Cc1ccccc1)C(=O)N[C@H](C(=O)N[C@@H](CC(C)C)[C@@H](O)CC(=O)N[C@@H](CC(C)C)C(=O)N[C@@H](Cc1ccccc1)C(N)=O)C(C)C)C1CCCCC1 (Ac-[Chg]PFV[Sta]LF-NH2) | 0.28 µM |
| CC(=O)N[C@@H](Cc1c[nH]cn1)C(=O)N1CCC[C@H]1C(=O)N[C@@H](CC(C)C)C(=O)N[C@@H](Cc1c[nH]cn1)C(=O)N[C@@H](CC(C)C)[C@@H](O)CC(=O)N[C@@H](CC(C)C)C(=O)N[C@@H](Cc1ccccc1)C(N)=O | 9.1 µM |
| CC(=O)N[C@@H](Cc1c[nH]cn1)C(=O)N1CCC[C@@H]1C(=O)N[C@@H](Cc1ccccc1)C(=O)N[C@H](C)C(=O)N[C@@H](CC(C)C)[C@@H](O)CC(=O)N[C@@H](CC(C)C)C(=O)N[C@@H](Cc1ccccc1)C(N)=O | ~1000 µM |
| CC(=O)N[C@@H](Cc1cnc[nH]1)C(=O)N1CCC[C@H]1C(=O)N[C@@H](Cc1ccccc1)C(=O)N[C@@H](Cc1cnc[nH]1)C(=O)N[C@@H](CC(C)C)[C@@H](O)CC(=O)N[C@H](C(=O)N[C@@H](Cc1ccccc1)C(N)=O)C(C)(C)C (Ac-HPFH[Sta][Tle]F-NH2) | 1.9 µM |
| CC(=O)N[C@@H](Cc1c[nH]cn1)C(=O)N1CCC[C@H]1C(=O)N[C@@H](Cc1ccccc1)C(=O)N[C@@H](Cc1c[nH]cn1)C(=O)N[C@@H](CC(C)C)[C@@H](O)CC(=O)N[C@@H](CC(C)C)C(=O)N[C@@H](CC1CCCCC1)C(N)=O (Ac-HPFH[Sta]L[Cha]-NH2) | 0.16 µM |
| CC(=O)N[C@@H](Cc1cnc[nH]1)C(=O)N1CCC[C@H]1C(=O)N[C@@H](Cc1ccccc1)C(=O)N[C@@H](Cc1cnc[nH]1)C(=O)N[C@@H](Cc1ccccc1)[C@@H](O)CC(=O)N[C@@H](CC(C)C)C(=O)N[C@@H](Cc1ccccc1)C(N)=O (Ac-HPFH[Ahppa(3S,4S)]LF-NH2) | 0.15 µM |
| CC[C@H](C)[C@H](NC(=O)C[C@H](O)[C@H](Cc1ccccc1)NC(=O)[C@H](Cc1c[nH]cn1)NC(=O)[C@H](Cc1ccccc1)NC(=O)[C@@H]1CCCN1C(=O)[C@H](Cc1c[nH]cn1)NC(=O)[C@@H]1CCCN1)C(=O)N[C@@H](Cc1ccccc1)C(N)=O (H-PHPFH[Ahppa(3S,4S)]IF-NH2) | 0.37 µM |
| CC(C)C[C@H](NC(=O)[C@H](Cc1cnc[nH]1)NC(=O)[C@H](Cc1ccccc1)NC(=O)[C@@H]1CCCN1C(=O)[C@H](Cc1cnc[nH]1)NC(=O)[C@@H]1CCCN1)[C@@H](O)CC(=O)N[C@@H](Cc1ccc(O)cc1)C(=O)N[C@@H](Cc1ccc(O)cc1)C(N)=O (H-PHPFH[Sta]YY-NH2) | 1.6 µM |
